Screening data (PubChem)
The entries come from a sample that favours hits as a whole.
Insulin prom act: activators of insulin promoter-driven GFP, primary screen, imaging, TRM-6 cells (human fetal islet line), eGFP reporter, cell count; plate-scaled: unstimulated 0, stimulated control 100; activation, % at 2 µM; 130,000 tested, 0.81% active; AID 1296, 2008;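 active means activation at 2 µM above a set limit, confirmed on inspection of the cell images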;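 further: share of cells whose green reporter signal exceeds an intensity cutoff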
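test system = TRM-6 insulin promoter–eGFP reporter cells | benchmarks = stimulated versus unstimulated wells as plate controls | read-out basis = percent cells above green-intensity threshold, converted to percent activation versus plate controls | detection = fixed-cell fluorescence microscopy, eGFP plus Hoechst | incubation = tamoxifen pre-incubation 15 h overnight, then compound exposure 48 h at 37 °C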
Numbers stand for hits; n = inactive; [ ] = dose if it differs, or a comment.

SMILES	Insulin prom act
c1ccc(-c2nn3nnnc3c3ccccc23)cc1	n
COc1ccc(Cl)cc1-c1nc(SCC(=O)NC(C)C(C)C)n[nH]1 (centres undefined)	n
O=c1cc(NS(=O)(=O)c2ccccc2)nc(SCc2ccc(Cl)cc2)[nH]1	n
CN(/N=C/c1cccnc1)c1cnc2ccccc2n1	n
O=C1N2CCSC2=NC1(Nc1nccs1)C(F)(F)F (centres undefined)	n
O=C(NCCO)/C(=C\c1ccc(Br)cc1)NC(=O)c1cccs1	n
CN(CC(=O)N1CCCC1)S(=O)(=O)c1ccc2ccccc2c1	n
CCN(CC(=O)Nc1ccc(NC(C)=O)cc1)c1ccc(C(F)(F)F)cn1	n
c1cncc(Nc2nc(-c3ccncc3)cs2)c1	n
COc1ccc(NC(=O)/C(Cl)=C(/Cl)S(=O)Cc2ccccc2Cl)cn1 (centres undefined)	669.2
COc1cccc(OC)c1C(=O)Nn1c(-c2cccs2)nc2ccccc2c1=O	n
O=C1CCCN1CCCNCC(=O)N1c2ccccc2Sc2ccccc21	n
CNC(=S)/N=C(/Nc1ccccc1)c1ccccc1	n
C=CC[C@H]1CC(Cc2ccccc2)=C[C@H](CC=C)N1	n
CCC(C)C(NC(=O)OC(C)(C)C)C(=O)NC(C)C(N)=O (centres undefined)	n
CCNC(=O)NC(=O)C(C)OC(=O)C1CCN(S(=O)(=O)c2ccccc2C(=O)OC)CC1 (centres undefined)	n
CCCn1c(Nc2ccccc2)nc2ccccc21	n
COc1ccc(CSCC(=O)Nc2ccccc2SC)cc1	366.7
CCOC(=O)c1ccc(S(=O)(=O)N2CCN(C(=O)c3nn(C)c(=O)c4ccccc34)CC2)cc1	n
CC(=O)OC(COc1cccc(C)c1)Cn1cnc2ccccc21 (centres undefined)	407
CCC(=O)N(Cc1cc2cc(OC)ccc2[nH]c1=O)c1ccc(C)cc1C	236
COc1ccccc1NS(=O)(=O)c1ccc(N/N=C/c2c(C)nn(-c3ccccc3)c2N2CCCC2)c([N+](=O)[O-])c1	n
CCN1CCCc2cc(CN(CCN3CCOCC3)C(=S)Nc3ccccc3C)ccc21	n
CC(C)NC(=O)C12CC3CC(C1)CC(n1cnc(Cl)n1)(C3)C2	n
O=C(CN1CCCC1)Nc1ccc(-c2nc3cc(NC(=O)CN4CCCC4)ccc3o2)cc1	n
SMILES	Insulin prom act
COc1ccccc1N1CCN(c2cc(N3CCCC3)nc(C)n2)CC1	n
CCC(=O)c1ccc(OCC(=O)NCC2(N3CCCCC3)CCCCC2)cc1	n
NC(=O)C1CCN(C(=O)OCc2ccccc2)CC1	n
O=C(CSc1nc2ccccc2[nH]1)N1CCN(S(=O)(=O)c2ccc(Cl)cc2)CC1	97
C=CCn1c(-c2ccc(Cl)cc2)cnc1SC(C)C(=O)NC(N)=O (centres undefined)	357.1
CS(=O)(=O)NCc1nnc(SCC(=O)NC2CCCCC2)n1-c1ccc(F)cc1	n
CCOc1cc(C(=O)N(C)Cc2cc3cc(OC)ccc3[nH]c2=O)cc(OCC)c1OCC	n
CNC(=O)Nc1ccccc1C(=O)NCc1ccccc1	n
CCN1CCS/C1=C/C=C/C1=[N+](CC)CCS1	233.3
O=C(OCc1nnc(-c2ccccc2)o1)c1cccnc1Cl	n
OCC1(Cc2ccccc2)CCCN(Cc2cnn(-c3ccccc3)c2)C1 (centres undefined)	n
C=CCn1c(SCCOc2ccc(OC)cc2)nnc1C(C)NC(=O)c1ccc(OC)cc1 (centres undefined)	n
CCOC(=O)C1=C(C)NC(=O)NC1c1ccc(-c2ccccc2F)o1 (centres undefined)	n
N#CCCn1nc(-c2ccccc2)cc1-n1c(C(F)(F)F)nc2ccccc21	n
CCOc1ccc(-c2nc(CSCC(=O)NC3CCCc4ccccc43)c(C)o2)cc1 (centres undefined)	n
COc1cccc(-c2nn[nH]n2)c1O	n
CC(C)c1ccc(-c2c(C#N)c(N)nc3c2CCCCC3)cc1	n
CC(=O)N1CCN(c2ncnc3sc(-c4ccccc4)cc23)CC1	n
O=C(Cc1c2ccccc2nc2ccccc12)c1ccccc1	n
Oc1ccc(Cl)cc1C=Nc1ccc2c3c(cccc13)CC2	n
COCCNC(=S)N/N=C(\C)c1cccc([N+](=O)[O-])c1	n
O=C(O)c1cc2ccccc2n1-c1ccccc1	n
CC(=O)C1=C(O)C(=O)N(CCCn2ccnc2)C1c1ccc(Br)cc1 (centres undefined)	346.7
NC(=O)C1CCN(CC(=O)NC2CCCc3ccccc32)CC1 (centres undefined)	n
Cc1ccc(Nc2nc(N)nc(CSC(=S)N3CCOCC3)n2)c(C)c1	n
SMILES	Insulin prom act
CCOC(=O)c1c(CN2CCN(C)CC2)oc2ccc(OC)cc12	138.5
COc1ccc(OC)c(C2=NOC(C(=O)Nc3cc(C)nn3-c3ccccc3)C2)c1 (centres undefined)	n
Cc1c(NC(=O)COC(=O)COc2ccc(Nc3ccccc3)cc2)c(=O)n(-c2ccccc2)n1C	n
O=S(=O)(NCc1cccnc1)c1ccc(Cl)c(Cl)c1	n
CCOc1cc(S(=O)(=O)N2CCOCC2)ccc1F	n
COc1ccc(-n2nc(C#N)c(Cl)cc2=O)cc1	n
